Activity calls are given as the source filed them. The rule behind the calls is not given here.
Tests used:
[1] = biological target: Proto-oncogene tyrosine-protein kinase Src (Homo sapiens, UniProt P12931); assay: Inhibition of Src by HTRF assay
Method in brief: (§1)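 Enzyme inhibition was run with ATP at its Km for each kinase. Values are averages of at least two determinations.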

Angiopoietin-1 receptor = Angiopoietin-1 receptor (Homo sapiens, UniProt Q02763); assay: Inhibition of Tie-2 by HTRF assay; method in brief: as §1
[2] = biological target: Mast/stem cell growth factor receptor Kit (Homo sapiens, UniProt P10721); assay: Inhibition of c-Kit by HTRF assay; method in brief: as §1
Chain of Mast/stem cell growth factor receptor Kit (P10721 whole entry): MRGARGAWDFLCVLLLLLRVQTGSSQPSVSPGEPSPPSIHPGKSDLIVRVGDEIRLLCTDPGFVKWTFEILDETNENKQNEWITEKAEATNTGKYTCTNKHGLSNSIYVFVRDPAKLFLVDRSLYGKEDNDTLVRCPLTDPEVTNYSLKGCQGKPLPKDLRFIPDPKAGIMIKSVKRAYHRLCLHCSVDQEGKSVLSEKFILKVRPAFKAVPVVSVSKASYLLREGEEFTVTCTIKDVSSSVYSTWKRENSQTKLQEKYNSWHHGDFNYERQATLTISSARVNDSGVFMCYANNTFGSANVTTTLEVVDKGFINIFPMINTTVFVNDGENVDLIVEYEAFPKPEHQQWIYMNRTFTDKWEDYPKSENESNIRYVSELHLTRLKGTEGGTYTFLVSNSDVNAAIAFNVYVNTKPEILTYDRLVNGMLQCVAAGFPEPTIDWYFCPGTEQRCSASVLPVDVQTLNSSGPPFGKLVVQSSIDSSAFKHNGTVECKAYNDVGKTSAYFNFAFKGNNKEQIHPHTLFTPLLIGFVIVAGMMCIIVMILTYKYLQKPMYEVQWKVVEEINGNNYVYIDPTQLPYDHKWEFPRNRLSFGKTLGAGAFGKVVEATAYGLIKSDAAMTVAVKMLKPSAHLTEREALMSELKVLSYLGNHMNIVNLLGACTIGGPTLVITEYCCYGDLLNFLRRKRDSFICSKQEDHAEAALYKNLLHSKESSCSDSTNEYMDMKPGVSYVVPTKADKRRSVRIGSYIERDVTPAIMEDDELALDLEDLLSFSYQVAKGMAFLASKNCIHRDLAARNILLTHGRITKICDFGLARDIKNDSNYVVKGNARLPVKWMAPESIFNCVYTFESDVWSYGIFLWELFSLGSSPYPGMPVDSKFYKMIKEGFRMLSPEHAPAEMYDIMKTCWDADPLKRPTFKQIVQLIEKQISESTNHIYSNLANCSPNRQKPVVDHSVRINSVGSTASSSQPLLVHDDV

[3] = biological target: Macrophage colony-stimulating factor 1 receptor (Homo sapiens, UniProt P07333); assay: Inhibition of c-Fms by HTRF assay; method in brief: as §1
Chain of Macrophage colony-stimulating factor 1 receptor (P07333 whole entry): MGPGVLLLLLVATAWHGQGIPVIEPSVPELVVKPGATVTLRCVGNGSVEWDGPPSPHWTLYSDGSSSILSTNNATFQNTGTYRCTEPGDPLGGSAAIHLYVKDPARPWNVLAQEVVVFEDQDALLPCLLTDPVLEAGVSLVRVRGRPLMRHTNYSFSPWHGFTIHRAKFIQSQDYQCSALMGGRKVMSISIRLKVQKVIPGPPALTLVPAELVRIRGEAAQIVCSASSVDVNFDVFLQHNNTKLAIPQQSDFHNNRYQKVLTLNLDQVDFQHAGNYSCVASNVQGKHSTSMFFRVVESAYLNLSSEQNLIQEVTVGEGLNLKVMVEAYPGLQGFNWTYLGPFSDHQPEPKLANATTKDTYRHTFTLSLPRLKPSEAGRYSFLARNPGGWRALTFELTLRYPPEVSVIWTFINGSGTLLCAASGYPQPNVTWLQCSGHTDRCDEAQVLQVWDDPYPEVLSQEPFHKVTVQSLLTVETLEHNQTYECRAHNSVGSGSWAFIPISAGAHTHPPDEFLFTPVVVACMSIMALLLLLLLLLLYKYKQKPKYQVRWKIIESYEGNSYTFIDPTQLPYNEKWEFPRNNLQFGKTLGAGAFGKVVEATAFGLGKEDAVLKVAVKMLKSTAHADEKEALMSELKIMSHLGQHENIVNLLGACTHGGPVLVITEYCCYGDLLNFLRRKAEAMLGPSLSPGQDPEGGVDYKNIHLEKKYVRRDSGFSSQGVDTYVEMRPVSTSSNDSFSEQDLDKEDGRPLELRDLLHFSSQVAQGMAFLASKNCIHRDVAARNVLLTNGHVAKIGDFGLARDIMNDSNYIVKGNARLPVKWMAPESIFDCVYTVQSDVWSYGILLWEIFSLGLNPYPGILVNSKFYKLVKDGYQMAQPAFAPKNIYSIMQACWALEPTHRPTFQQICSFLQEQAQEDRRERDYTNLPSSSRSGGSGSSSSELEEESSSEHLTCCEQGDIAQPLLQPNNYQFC

[4] = Intrinsic clearance in rat liver microsomes at 1 uM after up to 40 mins; assay type: ADME, Microsome
[5] = Oral bioavailability in Sprague-Dawley rat at 2 mg/kg; assay type: ADME, organism-based; conditions: in vivo
[6] = Half life in Sprague-Dawley rat at 0.5 mg/kg, iv and 2 mg/kg, po; assay type: ADME, organism-based; conditions: in vivo
[7] = biological target: Cyclin-dependent kinase 1 (Homo sapiens, UniProt P06493); assay: Inhibition of CDK1 by HTRF assay; method in brief: as §1
Chain of Cyclin-dependent kinase 1 (P06493 whole entry): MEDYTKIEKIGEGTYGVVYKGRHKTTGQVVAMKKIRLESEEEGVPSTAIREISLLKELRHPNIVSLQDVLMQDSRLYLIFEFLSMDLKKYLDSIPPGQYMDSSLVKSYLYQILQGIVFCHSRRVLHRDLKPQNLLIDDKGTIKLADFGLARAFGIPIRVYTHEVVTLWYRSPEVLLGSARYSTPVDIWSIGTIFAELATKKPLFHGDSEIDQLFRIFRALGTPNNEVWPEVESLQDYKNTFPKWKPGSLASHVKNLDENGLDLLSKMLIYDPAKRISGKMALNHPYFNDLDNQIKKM

Plasma = assay: Drug level in human COLO205 cells xenografted in CD1 mouse plasma at 50 mg/kg, po after 3 to 6 hrs; assay type: ADME, organism-based, COLO 205; design: dose 50 mg/kg, route oral; conditions: in vivo
Method in brief: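 COLO 205 xenograft-bearing mice received a single 50 mg/kg oral dose (N = 12 per group). Plasma was sampled at 3, 6 and 24 h (N = 4 per time point) and analyzed for drug concentration. Results are reported as mean ± SD.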

[8] = Protein binding in mouse plasma at 10 uM by ultrafiltration; assay type: ADME, cell-free; conditions: read-out: PPB
HeLa = assay: Induction of morphological changes in human HeLa cells at […] after 48 hrs using DAPI staining by microscopic analysis
[9] = biological target: RAC-beta serine/threonine-protein kinase (Homo sapiens, UniProt P31751); assay: Inhibition of PKBbeta by HTRF assay; method in brief: as §1
Chain of RAC-beta serine/threonine-protein kinase (P31751 whole entry): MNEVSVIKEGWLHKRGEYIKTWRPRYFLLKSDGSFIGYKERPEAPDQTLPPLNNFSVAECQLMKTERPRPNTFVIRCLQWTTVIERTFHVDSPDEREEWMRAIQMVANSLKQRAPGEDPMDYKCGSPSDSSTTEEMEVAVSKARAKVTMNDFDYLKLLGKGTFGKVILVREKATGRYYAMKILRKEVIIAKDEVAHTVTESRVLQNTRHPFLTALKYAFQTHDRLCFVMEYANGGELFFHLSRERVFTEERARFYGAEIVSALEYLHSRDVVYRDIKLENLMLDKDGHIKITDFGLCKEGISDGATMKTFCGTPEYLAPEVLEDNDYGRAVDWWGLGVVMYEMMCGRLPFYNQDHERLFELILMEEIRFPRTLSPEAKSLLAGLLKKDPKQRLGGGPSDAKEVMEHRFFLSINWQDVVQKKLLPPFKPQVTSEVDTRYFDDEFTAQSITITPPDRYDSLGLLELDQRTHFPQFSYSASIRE

[10] = biological target: Ribosomal protein S6 kinase alpha-5 (Homo sapiens, UniProt O75582); assay: Inhibition of MSK1 by HTRF assay; method in brief: as §1
Chain of Ribosomal protein S6 kinase alpha-5 (O75582 whole entry): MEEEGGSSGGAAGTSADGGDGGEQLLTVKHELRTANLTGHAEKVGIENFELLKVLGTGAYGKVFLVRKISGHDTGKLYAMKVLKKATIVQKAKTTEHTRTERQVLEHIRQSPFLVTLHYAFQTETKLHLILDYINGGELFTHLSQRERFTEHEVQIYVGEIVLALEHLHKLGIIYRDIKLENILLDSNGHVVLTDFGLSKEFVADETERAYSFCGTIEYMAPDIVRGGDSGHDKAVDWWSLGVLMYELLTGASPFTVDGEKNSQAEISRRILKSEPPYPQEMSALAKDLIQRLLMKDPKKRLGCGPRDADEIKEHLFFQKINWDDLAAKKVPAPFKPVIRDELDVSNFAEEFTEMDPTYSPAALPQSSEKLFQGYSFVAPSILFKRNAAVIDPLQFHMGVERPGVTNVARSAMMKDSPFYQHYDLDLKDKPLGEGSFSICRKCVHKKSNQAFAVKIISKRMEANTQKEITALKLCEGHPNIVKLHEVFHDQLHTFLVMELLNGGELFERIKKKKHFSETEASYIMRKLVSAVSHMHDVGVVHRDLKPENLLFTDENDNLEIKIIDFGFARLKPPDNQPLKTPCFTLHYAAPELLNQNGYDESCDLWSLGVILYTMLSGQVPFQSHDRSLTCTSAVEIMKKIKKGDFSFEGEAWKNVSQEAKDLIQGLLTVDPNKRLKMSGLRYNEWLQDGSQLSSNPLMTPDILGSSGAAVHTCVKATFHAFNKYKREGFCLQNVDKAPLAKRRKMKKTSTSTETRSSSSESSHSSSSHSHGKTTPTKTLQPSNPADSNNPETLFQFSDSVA

Aurora kinase B = Aurora kinase B (Homo sapiens, UniProt Q96GD4); assay: Inhibition of aurora B in human HeLa cells assessed as reduction of histone H3 phosphorylation at Ser10 at 0.313 uM after 24 hrs by flow cytometry
Chain of Aurora kinase B (Q96GD4 whole entry): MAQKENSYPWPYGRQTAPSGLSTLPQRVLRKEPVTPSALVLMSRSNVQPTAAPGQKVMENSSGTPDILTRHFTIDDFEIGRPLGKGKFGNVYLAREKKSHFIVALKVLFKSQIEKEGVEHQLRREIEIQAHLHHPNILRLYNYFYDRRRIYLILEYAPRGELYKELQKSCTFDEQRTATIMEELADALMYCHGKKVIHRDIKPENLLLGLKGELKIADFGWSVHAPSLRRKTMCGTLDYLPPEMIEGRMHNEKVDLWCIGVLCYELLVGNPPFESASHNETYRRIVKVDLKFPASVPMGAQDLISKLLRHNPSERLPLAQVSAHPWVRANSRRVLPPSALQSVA

Mus musculus = assay: Inhibition of aurora B in human COLO205 cells xenografted in CD1 mouse assessed as reduction of phosphorylated histone H3 level at 50 mg/kg, po after 3 to 6 hrs by immunofluorescence-based flow cytometry; assay type: functional; conditions: CD1, COLO 205
Method in brief: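 Mice carried established COLO 205 xenografts of about 300 mm3 and received a single oral dose of vehicle or 50 mg/kg (N = 12 per group). Tumors were harvested at 3, 6 and 24 h (N = 4 per time point). p-Histone H3 was measured by immunofluorescence-based flow cytometry as the percentage of positive cells in G2/M. Groups were compared with ANOVA and Scheffe's post hoc test against vehicle.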

Chain of Proto-oncogene tyrosine-protein kinase Src (P12931 2-536 limits assumed): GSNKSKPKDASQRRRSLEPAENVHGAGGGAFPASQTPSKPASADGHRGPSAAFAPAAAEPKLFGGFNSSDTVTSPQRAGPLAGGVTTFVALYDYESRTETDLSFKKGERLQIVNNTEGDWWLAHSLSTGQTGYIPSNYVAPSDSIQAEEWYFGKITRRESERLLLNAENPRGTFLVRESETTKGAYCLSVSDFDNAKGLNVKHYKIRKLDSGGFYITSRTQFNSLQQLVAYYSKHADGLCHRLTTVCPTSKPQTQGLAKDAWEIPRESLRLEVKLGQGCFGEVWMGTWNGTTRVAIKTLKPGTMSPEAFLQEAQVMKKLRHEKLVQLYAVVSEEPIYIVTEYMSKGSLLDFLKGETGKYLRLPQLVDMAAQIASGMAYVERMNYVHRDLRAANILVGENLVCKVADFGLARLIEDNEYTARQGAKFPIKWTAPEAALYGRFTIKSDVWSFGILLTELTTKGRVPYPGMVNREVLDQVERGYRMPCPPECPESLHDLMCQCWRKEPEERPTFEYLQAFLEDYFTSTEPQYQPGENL

CNc1nccc(-c2cccnc2Oc2ccc(NC(=O)c3cccc(C(F)(F)F)c3)cc2C)n1
IC50 [1]: 5750 nM
IC50 (Angiopoietin-1 receptor): 630 nM
IC50 [2]: 1350 nM
IC50 [3]: 1580 nM

CNc1nccc(-c2cccnc2Oc2ccc(NC(=O)c3ccccc3Nc3ccccc3)cc2)n1
microsomal CLint at 1 µM [4]: 663 µL/min/mg
bioavailability [5]: < 1%
half-life [6]: 2.8 h
IC50 [7]: > 1000 nM

CNc1nccc(-c2cccnc2Oc2ccc(Nc3nnc(-c4ccc(F)cc4)c4ccccc34)cc2)n1
Cp (Plasma): >= 20000 ng/ml
fraction unbound at 10 µM [8]: < 0.001
Activity (HeLa): Active
IC50 [9]: > 25000 nM
IC50 [10]: > 25000 nM
Activity (Aurora kinase B): Active
inhibition in vivo at 50 mg/kg (Mus musculus): ≥ 96%

From ChEMBL document CHEMBL1240487, “Discovery of a potent, selective, and orally bioavailable pyridinyl-pyrimidine phthalazine aurora kinase inhibitor” (J Med Chem, 2010)
